These results are taken from the RNAGym collection of RNA variant scans (doi:10.1126/science.aae0568).

Fewer inactive variants are shown than the library holds.

The chains are these.
B1: tRNA (parent)
chain: GUUCCGUUGGCGUAAUGGUAACGCGUCUCCCUCCUAAGGAGAAGACUGCGGGUUCGAGUCCCGUACGGAACG

Variants of B1 are the subject of the data set. Nature of the data set: yeast fitness relative to wild type (ratio to wild type); higher = fitter; tRNA-Arg(CCU), competitive growth, 37 C, YPD. The method, boiled down: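 For this measurement, the tRNA-Arg(CCU) gene was varied by chemical synthesis at a 3% per-site mutation rate across 69 sites, and each variant was placed at the native genomic locus in Saccharomyces cerevisiae. The pooled strains went through a 24-hour competition in YPD at 37°C in six parallel replicates, with amplicons from start and end populations read by 100-nucleotide paired-end sequencing. Darwinian fitness relative to wild type followed from the change in each genotype's frequency. Genotypes needed ≥ 100 starting reads, and estimates < 0.5 were set to 0.5.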
On to GUGACAUUGGCGUAAUGGUAACGCGUCUCCCUCCCAAGGAGAAGACUGCGGGUUCGAGUCCCGUACGGAACG, for which the yeast fitness was at most 0.5.

GUUCCGUUGGCGUAAUGGUAACGCGUCUCCCUCCUAAGGAAAAGUCAGCGGGUUCGAGUCCUGUACGGUACG: the yeast fitness was at most 0.5.

Regarding GUUCCGUUGGUGUAAUGGUAACGCGUCUCCCUCCUAAGGAGAAGACUGCGGCUUCGAGUCCCGUACGGAACG, the yeast fitness amounted to 0.707.

Regarding GUUCUGUUGGCGUAAUGGUAACGCGUCUGCGUCCUUCGGAGAAGACUGCGGGUUCGCGUCCCGUACGCAACG, the yeast fitness is at most 0.5.

For the variant GUUGCGUUGGCGUAAUGGUAGCGCGUAUCCCUCCUAACGAGAAGACUGCGGGUUCGAGUCCCGUACGGAACG, the yeast fitness was at most 0.5.

GUUCUGUUGGCGUAAUGGUAACGCGUCUCCCUCCUAAGGAGAAGACUGCGGGUUCGAGUCCCGUACGGAGCG: the yeast fitness came out at 1.01.

On to GUUCCGUUGGCGUAAUGGUAACGCGUCUCCUUCCUAAGGAGAAGACUGCGGGUCCGAGUCCCGUACGGAACG, for which the yeast fitness is 0.82.

On to GUUCCGUUGGCGUAAUGGUAACGCGUCUCCCUCCUUAGGAGAAGAUUGCGGGUUCGAGUCCCGUACGGAACG, for which the yeast fitness was found to be 0.608.

As for GUUCCGUUGGCGUAAUGGUAACGCGUCUCCCUCCUAAGGAGAAGACUGCGGGUUCGAGUCCCGUGGGAAACG, the yeast fitness stood at 0.575.

GUUCCGUUGGCGUAAUGGCAACGCGUCUCCCUCCUAAGGAGAAGACUGCGGGUUCGAGUCCCGUUCGGAACG: the yeast fitness turned out to be 1.07.

With GUUCCGUUGGCGUAAUGGUAACGCGUCUCCCUCCUGAGGAGAAGCCUGCGGGUUGGACUCCCGUACGGAACG, the yeast fitness came out at 0.689.

Regarding GUUCCGUUGGCGUAAUGGUAACGCGUCUCGUUCCUAAGGAGAAGACUGCGGGUUCGAGUCGCGUACGGAACG, the yeast fitness stood at 0.557.

Take GUUCCGUUGGCGUAAUGGUAACGAGUCUCCCUCCUAAGGAGAAGACUGCGGGUUCGAGUCCCGUUCGGAACG: the yeast fitness was determined as 0.549.

Consider GUUCCGUUGGCGUAACGGUAACGCGUCUCCCUCCUAAGGAGAAGACUGCGGGUUUGAGUCCCGUACGGUACG, for which the yeast fitness is 0.629.

For GUUCCGUUGGCGUAAUGGUUACGCGUCCCUCUCCUAAGGAGAGGACUGCGGGUUCGAGUCCCGUACGGAACG, the yeast fitness is at most 0.5.

In the case of GUUCCGUUGGCGUAAUGGUAACGCGUCUCUCUCCUAAGGAGAAGACUGCAGGUUCGAGUCGCGUACGGAACG, the yeast fitness is at most 0.5.

Consider GUUCCGUUGGCGUAAUGGUAACGCGUUUCCCUACUAAGGAGAAGACUGGGGGUUCGAGUCCCGUACGGAACG, for which the yeast fitness was at most 0.5.

In the case of GUUCCGUUGGCGUUAUAGUAACGCGUCUGCCUCUAAACGAGAAGACUGCGGGUUGGAGUCCCGUACGGGCCG, the yeast fitness turned out to be 0.511.

On to GUUGCGUUGGCGUCAUGGUAACGCGUCUCCCUCCUAAGGAGAAGACUGUGGGUUCGAGUCCCGUACGGAACG, for which the yeast fitness was at most 0.5.

With GUUCCGUUGGCGUAAUGGUAUCGCGUCUCCCUCCUAAGAAGAAGACUGCGGGUUCGAGUCCCGUAUGGAACG, the yeast fitness worked out at 0.55.

For the variant GUUCCGUCGGCAUAAUGGUAACGCGUCUCCCUCCUAAGGAGAAGACUGCGGGUUCGAGUCCCAUACGGAACG, the yeast fitness is at most 0.5.

In the case of GUUCCGUUGGCGUAAUGGUAACGCGUCUCCCUCCUAAGGUGAAGACUGCGGGUACGAGUCCCGUACGGAACG, the yeast fitness came out at 0.576.

Take GUUCCGUUGGCGUAGUGGUAACGCGUCUCCCUCCUAAGGAGAAGACUGUGGGUUCGAGUGCCGUACGGAACG: the yeast fitness is at most 0.5.

For the variant GUUCCGUUGGCGUGAUGGUAACGGGUCUCCUUCCUAAGGAGAAGACUGCGGGUUCGAGUCCCGUACGAAACG, the yeast fitness was at most 0.5.

Take GUUCCGUUGGCGUAAUGGUAACGCGUCUCCCUCCUAAGCAGAAGAUUGCGGGUUCAAGUCCCGUACGGAACG: the yeast fitness amounted to 0.694.

Take GUUCCGUUGGCGUAAUGGAAACGCGUCUCCCUCCUAAGGAGACGACUGCGGGUUCGAGUCCCGUACGGUACG: the yeast fitness amounted to 0.56.

Take GUUCCGUUGGCGUAAUAGUAAAGCGUCUCCCUCCUGAGGAGAAGCUUGCGGGUUCGAGUCCCGUACGGAACG: the yeast fitness was at most 0.5.

Turning to GUUCCGAUGGCGUAAUGGUAACGCGUCUCCCUACUAAGGAGAAGCCUGCGGGUUCGAGUCCCGUACGGAACG, the yeast fitness is 0.54.

As to GGUCCGUUGGUGUAAUGGUAACACGUCUCCCUCCUAAGGAGAAGACUGCGGGUUCGAGUCCCGUACGGAACG, the yeast fitness is at most 0.5.

As for GUUCUGUUGGCGUAAUGGUAACGCGUCUCCCUCUUAAGGAGAAGACUGCGGGUUCGAGUCCCGUACGGAACG, the yeast fitness amounted to 0.746.

As for GUUCCGUUGGCGUAAUGGUAACGCGUCUCGCUCCUAAGGAGAAGACUGCGGGUUCGAGUACCGUACGGAACG, the yeast fitness was 0.739.

Take GUUGCGGUGGCGUAAUGGUAACGCGUCUCCCUCCUAAGGAGACGACUGCGGGUUCGAGUCCCGUACGGAACG: the yeast fitness was determined as 0.687.

GUUCCGUUGGCGUAAUGGCAUCGCGUCUCCCUCCUAAGGAGAAGACUGCGGGUUCGAGUCCCGUACGGUACG: the yeast fitness amounted to 0.691.

For GUUCCGUUGGCGUAAUGGUAACGCGUCUACCUCCUAAGGAGAAAACUGCGGGUUCGAGUCCCGUACGGAGCG, the yeast fitness is 0.804.

In the case of GUUCCGGUGGCGUAAUGGUAACGCGUCUCCCUCCUAAGGAGAAGAUUGCGGGUUCGAGUACCGUACAGAACG, the yeast fitness was at most 0.5.

GUUCCGUUGGCGUAAUGGUCACGCGUCUCCCUCCUAAGGAGCAGACUGCGGGUUCGAGUCCCGUACGGUACG: the yeast fitness worked out at 0.576.

With GUUCCGUUGGCGUAAUGGUAAAGCGUCUCCCUCCUAAGGAGAAGACUGCGGGUUCGAGCCCCGUACGGAACG, the yeast fitness came to 0.814.

With GUUCCGUUGGCGUAAUGGUAACGCAUCUCCAUCCUAAGGAGAAGACUGCGGGUUCGAGUCCCGUACGGAACG, the yeast fitness came to 0.671.
